This sample holds only a part of the variants without activity. Bounds are passed on as bounds.

The values that follow come from the RNAGym collection of RNA variant scans (doi:10.1126/science.aae0568).

To fix the notation:
B1: tRNA (parent)
chain: GUUCCGUUGGCGUAAUGGUAACGCGUCUCCCUCCUAAGGAGAAGACUGCGGGUUCGAGUCCCGUACGGAACG

The variants in the series derive from B1. Kind of series: yeast fitness relative to wild type (ratio to wild type); higher = fitter; tRNA-Arg(CCU), competitive growth, 37 C, YPD. An outline of the steps: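 Amplicons of the tRNA-Arg(CCU) gene were sequenced, 100-nucleotide paired-end, from the start population and from each end population of a pooled yeast competition. The competition, in six parallel replicates, lasted 24 hours in YPD at 37°C. Fitness relative to wild type was calculated from changes in genotype frequencies. Genotypes had to have ≥ 100 starting reads, and estimates < 0.5 were set to 0.5.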
On to C4A C11G C31A A42G C66A, for which the yeast fitness is ≤ 0.5.
For C4A G17A G41A G67A the value was ≤ 0.5; for C4A C30U, 0.756.
As to C4A C22G A37U U47A C62U, the yeast fitness is ≤ 0.5.
For C4A U8C G58A the value was ≤ 0.5; for C4A G23A U28A A57G, ≤ 0.5; for C4A U16C G17A A40C A43U U47A C60A, ≤ 0.5.
On to C4A G17C A36U G39A A42C G50U G63A, for which the yeast fitness was determined as 0.589.
Then C4A U7A U59A, with ≤ 0.5.
For C4A C24U A65U the value was ≤ 0.5; for C4A C34G G38C, ≤ 0.5; for C4A C31U G51A A70G, ≤ 0.5.
For C4A G25A A40C A65C the value was ≤ 0.5; for C4A C49U, 0.877.
Turning to C4A C49G, the yeast fitness was 0.704.
For C4A G17C G23C A45C the value was 0.527; for C4A G44A C46U U53C C62U, ≤ 0.5.
Take C4A C24A G67A: the yeast fitness is ≤ 0.5.
For C4A C29G A36U U53C, the yeast fitness was ≤ 0.5.
Then C4A U13A G18A G52A C55G, with ≤ 0.5; and C4A G9C C11G, with ≤ 0.5; and C4A G17A C27U C33U, with ≤ 0.5.
Then C4A G12A C34G C66U, with ≤ 0.5; and C4A G18A G44C C46U C49U G67A A70U, with ≤ 0.5.
Then C4A U8A G12C U19C C30U U47A A65U, with ≤ 0.5.
Turning to C4A C34G, the yeast fitness was determined as 0.563.
Then C4A C31U, with 0.864.
In the case of C4A U16C G17A C31U U54A, the yeast fitness was ≤ 0.5.
Then C4A C30G A40U C49U, with ≤ 0.5.
On to C4A C29G U47G U59G, for which the yeast fitness is ≤ 0.5.
For C4A G25A C29A A37G G50C U59A the value was ≤ 0.5; for C4A G9A G18C C22A G50C A65C, ≤ 0.5.
For the variant C4A G9A, the yeast fitness is 0.907.
Then C4A C31G A45G G50C G63A, with ≤ 0.5; and C4A U7A, with 0.679.
Then C4A G18A C29U C66A, with ≤ 0.5; and C4A G38C C55G A69C, with ≤ 0.5.
With C4A G17A C62U, the yeast fitness amounted to 0.556.
For C4A G23C C61A C62U C66U the value was ≤ 0.5; for C4A C24A A42G U59A, ≤ 0.5.
For C4A G17C U19C A21U C33G the value was ≤ 0.5.
Consider C4A U7C A36G G41A C49A G67U, for which the yeast fitness is ≤ 0.5.
For C4A C24G C62U A69C the value was 0.567; for C4A C31A U35C A45U A69U, ≤ 0.5.
For C4A G12C U19C C22U C24G A43U C61A the value was ≤ 0.5; for C4A G17C G50A G51A, ≤ 0.5.
For C4A G63U, the yeast fitness is 0.624.
Then C4A G63A, with 0.938; and C4A C62G C66U, with ≤ 0.5; and C4A C11U A14G A40G G50C, with ≤ 0.5.
Then C4A U8A C24U C55U G68C, with ≤ 0.5; and C4A C11A C29G A40G, with 0.574; and C4A U8A G17C C31U, with 0.558.
Then C4A U16G C22U G23U A42C G50C C66U, with ≤ 0.5; and C4A C11A A57G, with ≤ 0.5; and C4A U16A C29G C55U C66U, with ≤ 0.5.
For C4A G18C C24U C29U C34A, the yeast fitness worked out at 0.592.
Then C4A G17C A20U C22U, with ≤ 0.5; and C4A C11G A69U, with ≤ 0.5.
Then C4A G52C C62U, with ≤ 0.5.
Then C4A C22U U28C, with ≤ 0.5.
C4A C55U A57U U64G: the yeast fitness was ≤ 0.5.
On to C4A C22U U59A, for which the yeast fitness is ≤ 0.5.
Turning to C4A U7C G41A C49A, the yeast fitness worked out at 0.504.
As to C4A G10A G23A U28C C55G C60A, the yeast fitness was ≤ 0.5.
For C4A C11U A21U G23A U64C G67A the value was 0.581; for C4A G56C C66U, ≤ 0.5; for C4A U13C G23C C34G A40G A45G U53C U64A, ≤ 0.5.
Regarding C4A C33A A36C G67A, the yeast fitness is ≤ 0.5.
Turning to C4A G67A, the yeast fitness turned out to be 0.781.
In the case of C4A C11G C31A A42G, the yeast fitness was ≤ 0.5.
Turning to C4A C30G U47C C49G, the yeast fitness is ≤ 0.5.
Then C4A C11U C27G C33A A43C C46A, with ≤ 0.5.
For C4A G9A U16A A40G C46U C62G A69U the value was ≤ 0.5; for C4A C24G U28G C31U, ≤ 0.5; for C4A U13G A45U U47A U59C, ≤ 0.5.
Regarding C4A U7C C27U U53A, the yeast fitness was ≤ 0.5.
Then C4A G18C C61U, with ≤ 0.5; and C4A C33A C62A, with 0.668; and C4A G17C A20G C31G A37C, with ≤ 0.5.
For C4A C24A U26C C29A A36U C60U the value was ≤ 0.5; for C4A C27A G38A C62A, ≤ 0.5; for C4A C24A G41C G51C, ≤ 0.5.
C4A U13A A14C A43U: the yeast fitness came to 0.601.
For C4A C22G C33G U54G the value was ≤ 0.5; for C4A C11A C29G A40G C62G, ≤ 0.5.
Then C4A U7G G12C C29A C30U C34U C61U C66A, with ≤ 0.5; and C4A G23C C49U G58A A69C, with 0.535.
For C4A G44C A57C the value was ≤ 0.5; for C4A G18A G44C C46U C49U, ≤ 0.5; for C4A C11U A57C, ≤ 0.5.
In the case of C4A G52C C66U, the yeast fitness is ≤ 0.5.
For C4A C22U G68A the value was ≤ 0.5; for C4A C11G A40U A45U, ≤ 0.5.
Then C4A G17C C49U C62G, with ≤ 0.5; and C4A G23A G25C G51A, with 0.607.
For C4A U16G C22U G23U A42C G50C G63C G68C, the yeast fitness was 0.604.
For C4A G17A C60G A70G the value was ≤ 0.5; for C4A U13G A40G A45U U47A, ≤ 0.5; for C4A G10C C11U C27U A45U C60G, ≤ 0.5.
For C4A G12C U13G C30U G58C the value was ≤ 0.5.
As for C4A G23A, the yeast fitness was found to be 0.89.
For C4A G23C the value was 0.77.
In the case of C4A C22U, the yeast fitness was 0.789.
For C4A C22G the value was 0.65; for C4A G48A C61U, 0.661; for C4A C24G G44C, ≤ 0.5.
Then C4A C31U C61U, with ≤ 0.5.
As for C4A G51A A70G, the yeast fitness turned out to be 0.58.
For C4A C11G U19G U53C A65C the value was 0.528; for C4A C11G C31U G38C, 0.552.
Then C4A C31U A42C, with 0.572.
For C4A C31U A42U the value was 0.618; for C4A C22U C24A C29A A36C G52A U53A, ≤ 0.5.
For the variant C4A C29U A65G, the yeast fitness was ≤ 0.5.
For C4A U13C C30U A40G C55A G63C A65C the value was ≤ 0.5; for C4A U8C U19A C27U G38C C55U, ≤ 0.5.
Then C4A C24G G41U, with ≤ 0.5; and C4A C11G U13G G25A, with ≤ 0.5; and C4A C24G G44C A70U, with ≤ 0.5.
For C4A C34G G68A the value was ≤ 0.5; for C4A G18C C29A C31A C66U, ≤ 0.5; for C4A G23A C30U C31G A40C, ≤ 0.5.
C4A C29G G38C: the yeast fitness is ≤ 0.5.
For C4A G68U the value was 0.831; for C4A G68A, 0.962.
For C4A G10A G23A C55G C60A the value was ≤ 0.5.
Then C4A C46A G56A, with 0.736.
Take C4A C49A G58A: the yeast fitness is ≤ 0.5.
Then C4A C34U G51C A57C, with ≤ 0.5.
With C4A G17A G41A C66U, the yeast fitness stood at 0.508.
For C4A G6C the value was 0.703; for C4A G6A, 0.706.
For C4A G6A U64A the value was ≤ 0.5; for C4A C46A, 0.997; for C4A C46U, 0.903.
Then C4A C11G U13A A20C C22U A36C, with 0.705.
For C4A C29G A57G U59A A69U, the yeast fitness is ≤ 0.5.
For C4A C34U G38C C49G the value was ≤ 0.5.
For C4A C24U C29U U32C U54C the value was ≤ 0.5; for C4A U13C U32G, 0.571.
Then C4A G6A U53A A65U, with ≤ 0.5.
As for C4A C33U A57G C66G, the yeast fitness was ≤ 0.5.
For C4A G17A C30A the value was ≤ 0.5; for C4A G23A C31G A40C, 0.52; for C4A G17A C22A C31A C33A C49A, 0.525.
For C4A U7A C31A the value was 0.678.
For C4A G23C G56C U59A A65G the value was ≤ 0.5; for C4A G9A C24U C30U A36G A57G G58A G63A C66U, ≤ 0.5; for C4A G38A C55G, ≤ 0.5.
With C4A G67U A69G, the yeast fitness was found to be 0.751.
Then C4A C11U A40G, with ≤ 0.5; and C4A C11A, with 0.6.
For C4A C22G A69C the value was 0.538; for C4A G17A G41A, 0.525; for C4A G6C U8A A20C A21U C31A C33U C46U A57G, ≤ 0.5.
Then C4A G63A A65U, with ≤ 0.5.
As for C4A C33A G39C G51C C62U A69C, the yeast fitness is ≤ 0.5.
Then C4A G48A, with 0.964; and C4A U16A U32C C62U A70U, with ≤ 0.5.
For C4A G6A A65U the value was 0.539; for C4A C27U U28G C33G A36G C61G, ≤ 0.5.
For C4A C29U A36G G52C, the yeast fitness was ≤ 0.5.
Then C4A G6A A14G A65G, with ≤ 0.5; and C4A U7A A14G G17C C61U, with 0.543; and C4A U7C U26G A65C, with 0.59.
For C4A G25A A45U the value was 0.593.
